What was measured:
[1] = tested on: Heart; test: Drug uptake in mouse heart at 102 mg/kg, po administered as single dose at 2 hrs post dose; assay type: ADME, organism-based; conditions: in vivo
Outline: (§1)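 Mice, three per time point, single oral dose of 102 mg/kg (equivalent to 50 mg/kg gemcitabine). Heart, liver, spleen, lung, kidney and brain collected at 0.16, 0.5 and 2 h, rinsed in saline. 0.3 g tissue homogenized 1 min in 1 mL saline, spun 13,000 rpm 4 °C 5 min. Gemcitabine measured in supernatant.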

[2] = tested on: Mus musculus; test: Toxicity in Kunming mouse assessed as […] degeneration in kidney at 102 mg/kg, po administered once daily for 14 days by hematoxylin/eosin staining based optical microscopic analysis; assay type: organism-based; conditions: in vivo, 336 h
Outline: (§2)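 Kunming mice, four per group, dosed orally once daily for 14 days with 102 mg/kg or saline control; body weight recorded every other day. Heart, liver, spleen, lung and kidney fixed in 10% buffered formalin, paraffin-embedded, sectioned, stained with hematoxylin and eosin, and examined by optical microscopy.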

[3] = Half life in pH 1.2 phosphate buffer at 5 uM by HPLC method; assay type: physicochemical
Outline: (§3)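 Compound dissolved at 5 µM in phosphate buffer (pH 1.2, 6.8 or 7.4), held at 37 °C for 24 h. Aliquots taken at intervals and analysed by HPLC. t1/2 = 0.693/k from linear regression of pseudo-first-order kinetics.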

[4] = tested on: Mus musculus; test: Toxicity in Kunming mouse assessed as […] degeneration in hepatocytes at 102 mg/kg, po administered once daily for 14 days by hematoxylin/eosin staining based optical microscopic analysis; assay type: organism-based; conditions: in vivo, 336 h; outline: as §2
[5] = tested on: Mus musculus; test: Toxicity in Kunming mouse assessed as fibrosis in spleen at 102 mg/kg, po administered once daily for 14 days by hematoxylin/eosin staining based optical microscopic analysis; assay type: organism-based; conditions: in vivo, 336 h; outline: as §2
[6] = tested on: Heart; test: Drug uptake in mouse heart at 102 mg/kg, po administered as single dose at 0.5 hrs post dose; assay type: ADME, organism-based; conditions: in vivo; outline: as §1
[7] = Stability of the compound in pH 6.8 phosphate buffer at 5 uM by HPLC method; assay type: physicochemical; conditions: pH 6.8, 5 µM; outline: as §3
[8] = tested on: Mus musculus; test: Toxicity in Kunming mouse assessed as fibrosis in hepatocytes at 102 mg/kg, po administered once daily for 14 days by hematoxylin/eosin staining based optical microscopic analysis; assay type: organism-based; conditions: in vivo, 336 h; outline: as §2
[9] = tested on: Rattus norvegicus; test: AUC (0 to 24 hrs) in Wistar rat at 50 mg/kg, po administered as single dose by UPLC-MS/MS method; assay type: ADME, organism-based; set-up: dose 50 mg/kg, time < 24 hr, route oral; conditions: in vivo
Outline: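 Wistar rats, six per group, single oral dose equivalent to 50 mg/kg gemcitabine; separate group given gemcitabine iv at 7.5 mg/kg. Oral sampling at 5, 10, 15, 30 min and 1, 2, 4, 6, 8, 12, 24 h; iv at 15, 30 min and 2, 4, 8, 12, 24 h. Blood into THU-pretreated heparinized tubes, centrifuged 3000 × g 15 min, plasma at -80 °C. Prodrug and gemcitabine quantified by UPLC-MS/MS. F = AUCpo×Div/AUCiv/Dpo×100%.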

[10] = tested on: Mus musculus; test: Toxicity in Kunming mouse assessed as fibrosis in kidney at 102 mg/kg, po administered once daily for 14 days by hematoxylin/eosin staining based optical microscopic analysis; assay type: organism-based; conditions: in vivo, 336 h; outline: as §2
[11] = tested on: Mus musculus; test: Toxicity in Kunming mouse assessed as inflammatory infiltrates in cardiac muscle at 102 mg/kg, po administered once daily for 14 days by hematoxylin/eosin staining based optical microscopic analysis; assay type: organism-based; conditions: in vivo, 336 h; outline: as §2
[12] = target: T1, Organic cation/carnitine transporter 2 (Rattus norvegicus, UniProt O70594); test: Ratio of drug transport assessed as OCTN2 transporter mediated effective permeability in rat duodenum at 76 uM in absence of L-carnitine to drug transport assessed as OCTN2 transporter mediated effective permeability in rat duodenum at 76 uM in presence of L-carnitine; assay type: ADME
T1 sequence (O70594 whole entry): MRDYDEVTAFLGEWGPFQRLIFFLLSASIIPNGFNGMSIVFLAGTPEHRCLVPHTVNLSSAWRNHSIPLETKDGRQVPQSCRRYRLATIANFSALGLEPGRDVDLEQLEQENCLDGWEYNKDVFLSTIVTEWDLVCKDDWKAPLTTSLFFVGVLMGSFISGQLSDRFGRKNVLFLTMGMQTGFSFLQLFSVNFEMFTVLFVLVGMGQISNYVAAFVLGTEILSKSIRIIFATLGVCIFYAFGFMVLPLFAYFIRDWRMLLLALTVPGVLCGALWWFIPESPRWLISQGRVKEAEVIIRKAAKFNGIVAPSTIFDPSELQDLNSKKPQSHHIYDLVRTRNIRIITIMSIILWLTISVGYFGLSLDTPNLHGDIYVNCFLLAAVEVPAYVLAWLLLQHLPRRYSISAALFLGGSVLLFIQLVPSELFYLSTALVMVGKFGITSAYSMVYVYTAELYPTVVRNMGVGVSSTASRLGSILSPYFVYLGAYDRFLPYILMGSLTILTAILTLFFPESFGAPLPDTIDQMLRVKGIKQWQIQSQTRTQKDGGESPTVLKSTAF

[13] = tested on: Mus musculus; test: Toxicity in Kunming mouse assessed as […] degeneration in spleen at 102 mg/kg, po administered once daily for 14 days by hematoxylin/eosin staining based optical microscopic analysis; assay type: organism-based; conditions: in vivo, 336 h; outline: as §2
[14] = target: T2, Organic cation/carnitine transporter 2 (Homo sapiens, UniProt O76082); test: Ratio of drug transport assessed as OCTN2 transporter mediated drug uptake in human Caco2 cells at 100 uM in absence of L-carnitine to drug transport assessed as OCTN2 transporter mediated drug uptake in human Caco2 cells at 100 uM in presence of L-carnitine; assay type: ADME, cell-based; conditions: caco-2, 100 µM
T2 sequence (O76082 whole entry): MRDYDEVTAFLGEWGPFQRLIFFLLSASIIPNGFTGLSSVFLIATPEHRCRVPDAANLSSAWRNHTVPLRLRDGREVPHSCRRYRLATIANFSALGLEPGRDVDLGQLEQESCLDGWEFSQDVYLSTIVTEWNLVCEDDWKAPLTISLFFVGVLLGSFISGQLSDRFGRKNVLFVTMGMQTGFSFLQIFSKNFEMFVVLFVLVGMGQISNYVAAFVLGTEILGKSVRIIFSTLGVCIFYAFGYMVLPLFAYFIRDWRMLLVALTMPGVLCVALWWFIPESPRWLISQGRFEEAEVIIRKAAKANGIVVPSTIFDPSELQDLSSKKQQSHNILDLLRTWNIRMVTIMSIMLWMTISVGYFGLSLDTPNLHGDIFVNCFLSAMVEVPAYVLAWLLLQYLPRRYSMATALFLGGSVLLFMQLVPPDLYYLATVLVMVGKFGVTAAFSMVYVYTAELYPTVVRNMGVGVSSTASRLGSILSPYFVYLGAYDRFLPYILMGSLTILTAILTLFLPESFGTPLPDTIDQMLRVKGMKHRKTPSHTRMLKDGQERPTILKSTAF

[15] = tested on: Lung; test: Drug uptake in mouse lung at 102 mg/kg, po administered as single dose at 2 hrs post dose; assay type: ADME, organism-based; conditions: in vivo; outline: as §1
[16] = Half life in pH 7.4 phosphate buffer at 5 uM by HPLC method; assay type: physicochemical; outline: as §3
[17] = tested on: Mus musculus; test: Toxicity in Kunming mouse assessed as fibrosis in lung at 102 mg/kg, po administered once daily for 14 days by hematoxylin/eosin staining based optical microscopic analysis; assay type: organism-based; conditions: in vivo, 336 h; outline: as §2

C[N+](C)(C)CC(CC(=O)[O-])OC(=O)CCCCC(=O)Nc1ccn([C@@H]2O[C@H](CO)[C@@H](O)C2(F)F)c(=O)n1 (some centres not stated)
Drug uptake [1]: Not Active | Activity [2]: Non-Toxic | half-life at 5 µM [3]: 264 min | Activity [4]: Non-Toxic | Activity [5]: Non-Toxic | Drug uptake [6]: Active | Stability [7]: Stable | Activity [8]: Non-Toxic | AUC [9]: 24.3 µg·h/mL | Activity [10]: Non-Toxic | Activity [11]: Non-Toxic | Ratio [12]: 11 | Activity [13]: Non-Toxic | Ratio [14]: 2.2 to 3.7 | Drug uptake [15]: Not Active | half-life at 5 µM [16]: 2750 min | Activity [17]: Non-Toxic

From ChEMBL document CHEMBL4049387, “Combination of l-Carnitine with Lipophilic Linkage-Donating Gemcitabine Derivatives as Intestinal Novel Organic Cation Transporter 2-Targeting Oral Prodrugs” (J Med Chem, 2017)
